# Source: publication PMC5494147 (Bioorganic & medicinal chemistry, 2017)
# Experiments:
# [1] = tested on: histone H3 (Lys9/14) acetylation in HCT116 cells; test: Immunoblot analysis of histone hyperacetylation; assay type: cell-based; settings: HCT116, 8 h post-treatment
# In short: (§1)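 Cells grown in DMEM with 10% FBS at 37 °C, 5% CO2; 4 × 10^5 cells seeded and incubated overnight. Treated 8 h with test compound at 0–10 μM final or 1% EtOH vehicle. Whole-cell lysates normalised by BCA; equal protein run on SDS-PAGE, transferred to PVDF, probed with anti-acetyl histone H3 antibody and β-actin, chemiluminescent detection.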
# [2] = tested on: histone H3 (Lys9/14) acetylation in MDA-MB-231 cells; test: Immunoblot analysis of histone hyperacetylation; assay type: cell-based; settings: MDA-MB-231, 8 h post-treatment
# In short: as §1
# [3] = biological target: HDAC isoform 4 (Homo sapiens, UniProt P56524); test: HDAC enzyme inhibitory assay; assay type: biochemical; settings: up to concentrations of 10 μM
# Sequence of HDAC isoform 4 (P56524 whole entry, canonical isoform): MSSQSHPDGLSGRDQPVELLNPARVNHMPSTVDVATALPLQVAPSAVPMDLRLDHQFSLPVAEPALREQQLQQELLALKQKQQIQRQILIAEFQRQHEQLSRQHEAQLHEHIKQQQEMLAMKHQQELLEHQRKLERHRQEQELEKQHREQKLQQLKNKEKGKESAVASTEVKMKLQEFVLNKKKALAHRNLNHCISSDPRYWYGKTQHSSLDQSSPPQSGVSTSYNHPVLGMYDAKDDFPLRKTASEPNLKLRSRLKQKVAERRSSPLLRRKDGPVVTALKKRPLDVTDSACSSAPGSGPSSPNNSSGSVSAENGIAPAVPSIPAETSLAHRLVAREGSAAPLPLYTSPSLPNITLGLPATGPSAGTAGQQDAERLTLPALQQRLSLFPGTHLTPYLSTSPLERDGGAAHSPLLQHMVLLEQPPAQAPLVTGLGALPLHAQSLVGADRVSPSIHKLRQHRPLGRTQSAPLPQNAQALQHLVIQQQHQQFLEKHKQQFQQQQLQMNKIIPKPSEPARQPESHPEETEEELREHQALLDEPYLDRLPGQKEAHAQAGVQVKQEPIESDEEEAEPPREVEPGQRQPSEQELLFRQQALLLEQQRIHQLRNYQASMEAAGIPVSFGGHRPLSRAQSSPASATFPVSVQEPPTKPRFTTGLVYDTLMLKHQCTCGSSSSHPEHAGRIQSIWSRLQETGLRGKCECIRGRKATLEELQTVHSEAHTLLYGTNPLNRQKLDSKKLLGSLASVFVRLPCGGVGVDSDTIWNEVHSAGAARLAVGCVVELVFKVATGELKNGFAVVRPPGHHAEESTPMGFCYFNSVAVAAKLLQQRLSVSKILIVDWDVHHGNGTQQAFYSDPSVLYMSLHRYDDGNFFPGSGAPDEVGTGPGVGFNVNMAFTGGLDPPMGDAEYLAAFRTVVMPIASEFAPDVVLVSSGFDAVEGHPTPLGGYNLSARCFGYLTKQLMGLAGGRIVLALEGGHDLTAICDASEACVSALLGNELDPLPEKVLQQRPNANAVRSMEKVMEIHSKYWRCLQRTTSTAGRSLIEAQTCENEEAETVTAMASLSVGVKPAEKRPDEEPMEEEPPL
# [4] = biological target: T1, HDAC isoform 7 (Homo sapiens, UniProt Q8WUI4); test: HDAC enzyme inhibitory assay; assay type: biochemical; settings: up to concentrations of 10 μM
# T1 sequence (Q8WUI4 1-952): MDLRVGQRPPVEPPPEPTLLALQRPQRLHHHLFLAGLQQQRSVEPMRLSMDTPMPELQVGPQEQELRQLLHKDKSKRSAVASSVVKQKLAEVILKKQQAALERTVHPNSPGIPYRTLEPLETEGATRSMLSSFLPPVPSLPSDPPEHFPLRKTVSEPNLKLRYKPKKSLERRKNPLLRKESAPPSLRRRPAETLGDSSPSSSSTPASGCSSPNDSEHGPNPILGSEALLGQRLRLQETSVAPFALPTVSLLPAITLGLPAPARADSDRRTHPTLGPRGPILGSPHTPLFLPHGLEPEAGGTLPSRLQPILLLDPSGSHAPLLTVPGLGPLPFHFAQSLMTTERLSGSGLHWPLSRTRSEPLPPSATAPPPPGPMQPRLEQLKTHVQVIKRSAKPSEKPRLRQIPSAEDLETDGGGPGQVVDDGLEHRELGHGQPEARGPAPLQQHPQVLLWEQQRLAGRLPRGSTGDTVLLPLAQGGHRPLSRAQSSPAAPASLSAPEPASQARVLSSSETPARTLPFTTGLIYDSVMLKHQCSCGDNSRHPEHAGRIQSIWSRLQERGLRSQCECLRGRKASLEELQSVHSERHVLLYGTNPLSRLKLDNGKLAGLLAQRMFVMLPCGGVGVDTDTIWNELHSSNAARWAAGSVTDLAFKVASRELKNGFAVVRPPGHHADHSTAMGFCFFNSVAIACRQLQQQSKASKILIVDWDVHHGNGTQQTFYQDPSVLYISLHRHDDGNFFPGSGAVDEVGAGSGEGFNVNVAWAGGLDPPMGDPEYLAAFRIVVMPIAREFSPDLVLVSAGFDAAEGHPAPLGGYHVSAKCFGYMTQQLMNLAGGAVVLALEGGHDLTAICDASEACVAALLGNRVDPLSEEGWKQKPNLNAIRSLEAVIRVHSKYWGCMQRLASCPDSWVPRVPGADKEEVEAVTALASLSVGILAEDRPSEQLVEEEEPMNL
# [5] = biological target: HDAC isoform 9 (Homo sapiens, UniProt Q9UKV0); test: HDAC enzyme inhibitory assay; assay type: biochemical; settings: up to concentrations of 10 μM
# Sequence of HDAC isoform 9 (Q9UKV0 whole entry, canonical isoform): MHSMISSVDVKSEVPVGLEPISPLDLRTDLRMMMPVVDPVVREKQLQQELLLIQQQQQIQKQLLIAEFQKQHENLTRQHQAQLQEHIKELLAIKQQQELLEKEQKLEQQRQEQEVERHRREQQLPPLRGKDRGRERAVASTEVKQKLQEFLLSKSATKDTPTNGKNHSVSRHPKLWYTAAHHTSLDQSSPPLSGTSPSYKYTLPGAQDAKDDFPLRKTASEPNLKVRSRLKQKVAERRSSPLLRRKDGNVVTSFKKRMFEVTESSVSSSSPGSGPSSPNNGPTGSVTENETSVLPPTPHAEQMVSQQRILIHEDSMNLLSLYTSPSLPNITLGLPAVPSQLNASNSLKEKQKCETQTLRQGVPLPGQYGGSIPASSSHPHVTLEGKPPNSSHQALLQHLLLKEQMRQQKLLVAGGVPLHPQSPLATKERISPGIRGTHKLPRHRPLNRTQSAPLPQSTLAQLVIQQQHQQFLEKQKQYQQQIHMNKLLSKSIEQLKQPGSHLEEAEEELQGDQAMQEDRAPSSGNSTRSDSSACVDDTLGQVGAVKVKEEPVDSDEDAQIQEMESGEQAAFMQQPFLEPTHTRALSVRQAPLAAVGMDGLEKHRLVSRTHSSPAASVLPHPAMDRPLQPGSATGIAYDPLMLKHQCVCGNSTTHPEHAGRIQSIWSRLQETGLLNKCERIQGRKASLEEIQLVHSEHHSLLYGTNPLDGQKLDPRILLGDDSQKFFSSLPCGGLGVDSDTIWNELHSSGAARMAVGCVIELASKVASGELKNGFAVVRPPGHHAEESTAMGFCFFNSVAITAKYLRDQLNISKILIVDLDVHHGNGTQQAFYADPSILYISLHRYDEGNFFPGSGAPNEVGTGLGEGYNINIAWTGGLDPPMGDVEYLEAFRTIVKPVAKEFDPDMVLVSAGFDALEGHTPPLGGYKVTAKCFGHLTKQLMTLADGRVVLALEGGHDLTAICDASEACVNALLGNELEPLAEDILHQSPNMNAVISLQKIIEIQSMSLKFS
# [6] = biological target: T2, HDAC isoform 11 (Homo sapiens, UniProt Q96DB2); test: HDAC enzyme inhibitory assay; assay type: biochemical; settings: up to concentrations of 10 μM
# T2 sequence (Q96DB2 1-347): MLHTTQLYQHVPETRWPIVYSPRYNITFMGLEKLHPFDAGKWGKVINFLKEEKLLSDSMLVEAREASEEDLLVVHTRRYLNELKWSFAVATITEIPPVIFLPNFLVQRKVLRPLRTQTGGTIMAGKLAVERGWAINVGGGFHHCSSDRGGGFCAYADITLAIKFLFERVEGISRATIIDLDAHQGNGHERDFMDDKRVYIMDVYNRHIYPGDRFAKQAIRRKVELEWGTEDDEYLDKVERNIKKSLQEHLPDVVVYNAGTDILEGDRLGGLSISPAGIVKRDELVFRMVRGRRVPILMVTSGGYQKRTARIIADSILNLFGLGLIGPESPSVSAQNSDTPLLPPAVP
# [7] = tested on: sirtuins; test: HDAC enzyme inhibitory assay; assay type: biochemical; settings: up to concentrations of 10 μM
# [8] = biological target: T3, HDAC6 (Homo sapiens, UniProt Q9UBN7); settings: relative to the strongly inhibited isoforms; ref [5]–[6], [6c]; cited from earlier work
# T3 sequence (Q9UBN7 1-1215): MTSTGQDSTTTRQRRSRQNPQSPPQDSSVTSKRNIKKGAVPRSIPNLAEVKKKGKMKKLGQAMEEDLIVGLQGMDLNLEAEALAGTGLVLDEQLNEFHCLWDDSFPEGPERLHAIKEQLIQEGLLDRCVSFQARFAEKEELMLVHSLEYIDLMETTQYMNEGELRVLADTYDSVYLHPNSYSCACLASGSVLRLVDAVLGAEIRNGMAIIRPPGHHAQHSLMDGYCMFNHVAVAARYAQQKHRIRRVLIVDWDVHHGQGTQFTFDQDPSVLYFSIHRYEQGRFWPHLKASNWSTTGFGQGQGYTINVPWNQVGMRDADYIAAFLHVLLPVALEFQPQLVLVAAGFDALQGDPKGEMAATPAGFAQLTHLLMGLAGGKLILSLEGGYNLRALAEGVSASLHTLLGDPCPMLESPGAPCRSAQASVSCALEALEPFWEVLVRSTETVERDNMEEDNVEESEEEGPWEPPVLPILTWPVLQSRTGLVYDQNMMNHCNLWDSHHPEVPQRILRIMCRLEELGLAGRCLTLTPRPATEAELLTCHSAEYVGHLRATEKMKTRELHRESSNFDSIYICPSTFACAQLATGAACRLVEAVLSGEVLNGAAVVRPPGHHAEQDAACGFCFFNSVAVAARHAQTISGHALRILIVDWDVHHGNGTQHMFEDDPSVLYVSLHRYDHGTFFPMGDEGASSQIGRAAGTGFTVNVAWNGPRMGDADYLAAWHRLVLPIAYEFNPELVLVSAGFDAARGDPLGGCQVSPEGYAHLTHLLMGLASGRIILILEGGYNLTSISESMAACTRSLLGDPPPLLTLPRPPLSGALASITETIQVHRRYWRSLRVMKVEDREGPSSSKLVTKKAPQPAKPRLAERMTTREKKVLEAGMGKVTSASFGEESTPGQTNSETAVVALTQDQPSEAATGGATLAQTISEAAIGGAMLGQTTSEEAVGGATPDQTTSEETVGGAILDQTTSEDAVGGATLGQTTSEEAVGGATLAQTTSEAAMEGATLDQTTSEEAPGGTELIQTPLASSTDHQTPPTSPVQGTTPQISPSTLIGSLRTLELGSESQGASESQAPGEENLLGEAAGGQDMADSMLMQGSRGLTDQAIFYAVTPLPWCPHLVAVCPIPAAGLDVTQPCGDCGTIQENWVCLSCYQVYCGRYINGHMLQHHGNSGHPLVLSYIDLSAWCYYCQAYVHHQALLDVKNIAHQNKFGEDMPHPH
# [9] = biological target: T4, HDAC8 (Homo sapiens, UniProt Q9BY41); settings: compared with HDACs 1–3; ref [5]–[6], [6c]; cited from earlier work
# T4 sequence (Q9BY41 1-377): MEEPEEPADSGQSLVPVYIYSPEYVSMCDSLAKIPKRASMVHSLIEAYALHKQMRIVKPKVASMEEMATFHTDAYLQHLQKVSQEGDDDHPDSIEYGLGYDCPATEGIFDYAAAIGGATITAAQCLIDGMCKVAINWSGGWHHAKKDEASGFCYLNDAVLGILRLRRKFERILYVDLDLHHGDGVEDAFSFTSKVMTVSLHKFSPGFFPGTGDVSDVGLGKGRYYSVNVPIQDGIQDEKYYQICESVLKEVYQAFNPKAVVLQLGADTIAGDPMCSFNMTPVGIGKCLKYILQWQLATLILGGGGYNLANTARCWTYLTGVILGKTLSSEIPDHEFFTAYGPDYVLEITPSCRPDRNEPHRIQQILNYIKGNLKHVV
# [10] = biological target: T5, HDAC10 (Homo sapiens, UniProt Q969S8); settings: among class II isoforms; ref [5]–[6], [6c]; cited from earlier work
# T5 sequence (Q969S8 1-669): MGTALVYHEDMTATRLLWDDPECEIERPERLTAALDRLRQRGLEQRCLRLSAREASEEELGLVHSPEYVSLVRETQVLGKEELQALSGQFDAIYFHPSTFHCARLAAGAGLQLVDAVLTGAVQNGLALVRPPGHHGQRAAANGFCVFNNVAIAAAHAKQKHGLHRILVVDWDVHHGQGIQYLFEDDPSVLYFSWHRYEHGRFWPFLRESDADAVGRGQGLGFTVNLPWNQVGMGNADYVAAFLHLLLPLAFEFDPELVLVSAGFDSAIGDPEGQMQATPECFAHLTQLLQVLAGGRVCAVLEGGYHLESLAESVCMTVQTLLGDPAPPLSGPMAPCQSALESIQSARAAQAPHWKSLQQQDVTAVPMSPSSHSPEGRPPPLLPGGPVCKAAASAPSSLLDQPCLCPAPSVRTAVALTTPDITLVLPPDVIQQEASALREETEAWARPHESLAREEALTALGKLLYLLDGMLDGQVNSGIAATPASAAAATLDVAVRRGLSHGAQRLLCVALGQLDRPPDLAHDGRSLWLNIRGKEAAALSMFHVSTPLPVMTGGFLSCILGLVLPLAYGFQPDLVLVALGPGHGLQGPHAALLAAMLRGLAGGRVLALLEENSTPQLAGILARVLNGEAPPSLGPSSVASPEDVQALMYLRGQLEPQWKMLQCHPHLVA
# [11] = tested on: HDAC11; settings: ref [5]–[6], [6c]; cited from earlier work
smiles,measurement,setting,value
CC(C)[C@@H]1NC(=O)[C@]2(C)CSC(=N2)c2csc(n2)CNC(=O)C[C@@H](/C=C/CCSCCS)OC1=O [compound 8],histone H3 (Lys9/14) hyperacetylation,[1],dose-dependent increase
same,histone H3 (Lys9/14) hyperacetylation,[2],dose-dependent increase
CC(C)[C@@H]1NC(=O)[C@]2(C)CSC(=N2)c2csc(n2)CNC(=O)C[C@@H](/C=C/CCC(=O)NO)OC1=O [compound 7],histone H3 (Lys9/14) hyperacetylation,[1],dose-dependent increase
same,histone H3 (Lys9/14) hyperacetylation,[2],dose-dependent increase
"CC(C)[C@@H]1NC(=O)[C@]2(C)CSC(=N2)c2csc(n2)CNC(=O)C[C@@H](/C=C/CCS)OC1=O [compound 6, largazole thiol]",inhibitory activity against isoform 4,[3],"None of the compounds tested, including largazole thiol 6, showed any inhibitory activity"
same,inhibitory activity against isoform 7,[4],"None of the compounds tested, including largazole thiol 6, showed any inhibitory activity"
same,inhibitory activity against isoform 9,[5],"None of the compounds tested, including largazole thiol 6, showed any inhibitory activity"
same,inhibitory activity against isoform 11,[6],"None of the compounds tested, including largazole thiol 6, showed any inhibitory activity"
same,inhibitory activity against sirtuins,[7],"None of the compounds tested, including largazole thiol 6, showed any inhibitory activity"
"CCCCCCCC(=O)SCC/C=C/[C@@H]1CC(=O)NCc2nc(cs2)C2=N[C@@](C)(CS2)C(=O)N[C@@H](C(C)C)C(=O)O1 [compound 5, largazole]",histone H3 (Lys9/14) hyperacetylation,[1],dose-dependent increase
same,histone H3 (Lys9/14) hyperacetylation,[2],dose-dependent increase
same,potency in vitro against HDAC6,[8],two orders of magnitude lower potency
same,HDAC8 inhibition,[9],inhibited to a much lesser extent
same,HDAC10 activity in vitro,[10],severely compromised
same,HDAC11 inhibition,[11],strongly inhibited
